Source: ChEMBL document CHEMBL2150994, “Design, synthesis, and pharmacological evaluation of glutamate carboxypeptidase II (GCPII) inhibitors based on thioalkylbenzoic acid scaffolds” (J Med Chem, 2012)
Activity calls are given as the source filed them. The calls are words filed in the database; no cut-off is given here.

Legend:
[1] = target: Glutamate carboxypeptidase 2 (Homo sapiens, UniProt Q04609); experiment: Inhibition of human recombinant GCP2 using N-acetyl-L-aspartyl-[3H]-L-glutamate as substrate by microplate assay
Outline: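 Radiometric enzyme assay using purified human recombinant GCPII with N-acetyl-L-aspartyl-[3H]-L-glutamate as substrate. IC50 was determined.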

Salmonella typhimurium [2] = experiment: Mutagenic activity in Salmonella typhimurium TA1535 by Ames test in absence of S9 fraction; assay type: toxicity, organism-based; details: salmonella enterica subsp. enterica serovar typhimurium
[3] = Inhibition of NMDA receptor polyamine binding site at 10 uM
Outline: (§1)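 Outsourced receptor binding and enzyme panel, covering NMDA receptor (agonist, glycine, phencyclidine and polyamine sites), AMPA, kainate, strychnine-sensitive glycine receptor and kidney-type glutaminase. Percent inhibition was measured at 10 μM, with glutaminase tested up to 100 μM.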

[4] = Inhibition of NMDA receptor glycine binding site at 10 uM; outline: as §1
[5] = AUC (0 to infinity) in fasted rat at 10 mg/kg, iv; assay type: ADME, organism-based; design: time infinity, dose 10 mg/kg, route intravenous; details: plasma
Outline: (§2)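 Fasted rats dosed at 10 mg/kg intravenously (n = 4) or orally (n = 9). Plasma was sampled and the pharmacokinetic parameters Cmax, Tmax, AUCinf, CL/F, terminal t1/2 and oral bioavailability F were derived. Values are given as mean ± deviation for each route.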

[6] = target: T1, Glutaminase kidney isoform, mitochondrial (Homo sapiens) (UniProt O94925); experiment: Inhibition of glutaminase kidney isoform at 100 uM
T1 sequence (whole entry): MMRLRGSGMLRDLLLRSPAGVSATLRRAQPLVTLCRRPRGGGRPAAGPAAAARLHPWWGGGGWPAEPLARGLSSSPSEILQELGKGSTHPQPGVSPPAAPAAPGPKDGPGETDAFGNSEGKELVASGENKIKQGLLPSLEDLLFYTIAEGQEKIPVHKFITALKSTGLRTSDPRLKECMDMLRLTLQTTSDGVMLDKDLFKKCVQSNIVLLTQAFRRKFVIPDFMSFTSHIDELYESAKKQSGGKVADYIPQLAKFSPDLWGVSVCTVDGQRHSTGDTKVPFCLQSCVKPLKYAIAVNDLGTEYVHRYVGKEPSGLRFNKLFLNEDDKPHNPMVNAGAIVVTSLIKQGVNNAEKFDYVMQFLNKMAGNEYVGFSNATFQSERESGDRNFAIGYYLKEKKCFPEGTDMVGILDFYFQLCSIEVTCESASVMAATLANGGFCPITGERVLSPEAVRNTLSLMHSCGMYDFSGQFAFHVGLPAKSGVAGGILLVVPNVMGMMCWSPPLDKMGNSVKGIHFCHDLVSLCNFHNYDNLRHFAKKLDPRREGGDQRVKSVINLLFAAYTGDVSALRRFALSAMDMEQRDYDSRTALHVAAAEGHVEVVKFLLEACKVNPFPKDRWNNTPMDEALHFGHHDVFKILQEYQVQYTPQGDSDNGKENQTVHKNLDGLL

Liver microsomes [7] = experiment: Metabolic stability in rat liver microsomes after 2 hrs; assay type: ADME, Microsome
Outline: (§3)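 Compound was incubated with liver microsomes from mouse, rat, dog, monkey and human for 2 h. Metabolism was assessed by detection of compound turnover.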

Salmonella typhimurium [8] = experiment: Mutagenic activity in Salmonella typhimurium TA100 by Ames test in absence of S9 fraction; assay type: toxicity, organism-based; details: salmonella enterica subsp. enterica serovar typhimurium
Salmonella typhimurium [9] = experiment: Mutagenic activity in Salmonella typhimurium TA98 by Ames test in presence of S9 fraction; assay type: toxicity, organism-based; details: salmonella enterica subsp. enterica serovar typhimurium
[10] = AUC (0 to infinity) in fasted rat at 10 mg/kg, po; assay type: ADME, organism-based; design: time infinity, dose 10 mg/kg, route oral; details: plasma; outline: as §2
Liver [11] = experiment: Metabolic stability in mouse liver microsomes after 2 hrs; assay type: ADME, Microsome; outline: as §3
[12] = Inhibition of AMPA receptor at 10 uM; outline: as §1
Salmonella typhimurium [13] = experiment: Mutagenic activity in Salmonella typhimurium TA1535 by Ames test in presence of S9 fraction; assay type: toxicity, organism-based; details: salmonella enterica subsp. enterica serovar typhimurium
Salmonella typhimurium [14] = experiment: Mutagenic activity in Salmonella typhimurium TA100 by Ames test in presence of S9 fraction; assay type: toxicity, organism-based; details: salmonella enterica subsp. enterica serovar typhimurium
[15] = Inhibition of NMDA receptor at 10 uM; outline: as §1
Rattus norvegicus = experiment: Antinociceptive activity in rat chronic constriction injury neuropathic pain model assessed as reduction of thermal hyperalgesia at 0.1 mg/kg/day measured on day 8 and 12 relative to vehicle-treated control; assay type: functional, organism-based
Outline: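 Rat chronic constriction injury model of neuropathic pain, after Bennett. Dosing was oral at 0.1 mg kg-1 day-1 against vehicle-treated controls. Read-out was thermal hyperalgesia on days 8 and 12, with significance at p < 0.05.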

[16] = Inhibition of kainate receptor at 10 uM; outline: as §1
[17] = Oral bioavailability in fasted rat at 10 mg/kg; assay type: ADME, organism-based; details: in vivo; outline: as §2
[18] = Apparent oral clearance in fasted rat at 10 mg/kg; assay type: ADME, organism-based; design: dose 10 mg/kg, route oral; details: in vivo; outline: as §2
[19] = Terminal half life in fasted rat at 10 mg/kg, po; assay type: ADME, organism-based; design: dose 10 mg/kg, route oral; details: in vivo, read-out: beta t1/2 (converted); outline: as §2
Salmonella typhimurium [20] = experiment: Mutagenic activity in Salmonella typhimurium TA98 by Ames test in absence of S9 fraction; assay type: toxicity, organism-based; details: salmonella enterica subsp. enterica serovar typhimurium
[21] = Metabolic stability in monkey liver microsomes after 2 hrs; assay type: ADME, Macaca mulatta, Microsome; details: rhesus monkey; outline: as §3
[22] = target: Voltage-gated inwardly rectifying potassium channel KCNH2 (Homo sapiens, UniProt Q12809); experiment: Inhibition of human ERG upto 100 uM
Outline: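 hERG channel assay run by an external contractor, with compound tested at concentrations up to 100 μM.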

[23] = Cmax in fasted rat at 10 mg/kg, po; assay type: ADME, organism-based; design: dose 10 mg/kg, route oral; details: in vivo; outline: as §2
Liver microsomes [24] = experiment: Metabolic stability in human liver microsomes after 2 hrs; assay type: ADME, Microsome; outline: as §3
Salmonella typhimurium [25] = experiment: Mutagenic activity in Salmonella typhimurium TA1537 by Ames test in presence of S9 fraction; assay type: toxicity, organism-based; details: salmonella enterica subsp. enterica serovar typhimurium
[26] = Inhibition of strychnine-sensitive glycine receptor at 10 uM; outline: as §1
[27] = Inhibition of NMDA receptor phencyclidine binding site at 10 uM; outline: as §1
Salmonella typhimurium [28] = experiment: Mutagenic activity in Salmonella typhimurium TA1537 by Ames test in absence of S9 fraction; assay type: toxicity, organism-based; details: salmonella enterica subsp. enterica serovar typhimurium
[29] = Terminal half life in fasted rat at 10 mg/kg, iv; assay type: ADME, organism-based; design: dose 10 mg/kg, route intravenous; details: in vivo, read-out: beta t1/2 (converted); outline: as §2
[30] = Tmax in fasted rat at 10 mg/kg, po; assay type: ADME, organism-based; design: dose 10 mg/kg, route oral; details: in vivo; outline: as §2
[31] = Apparent oral clearance in fasted rat at 10 mg/kg, iv; assay type: ADME, organism-based; design: dose 10 mg/kg, route oral; details: in vivo; outline: as §2
Liver [32] = experiment: Metabolic stability in dog liver microsomes after 2 hrs; assay type: ADME, Canis lupus familiaris, Microsome; outline: as §3

Glutamate carboxypeptidase 2, sequence (Q04609 whole entry): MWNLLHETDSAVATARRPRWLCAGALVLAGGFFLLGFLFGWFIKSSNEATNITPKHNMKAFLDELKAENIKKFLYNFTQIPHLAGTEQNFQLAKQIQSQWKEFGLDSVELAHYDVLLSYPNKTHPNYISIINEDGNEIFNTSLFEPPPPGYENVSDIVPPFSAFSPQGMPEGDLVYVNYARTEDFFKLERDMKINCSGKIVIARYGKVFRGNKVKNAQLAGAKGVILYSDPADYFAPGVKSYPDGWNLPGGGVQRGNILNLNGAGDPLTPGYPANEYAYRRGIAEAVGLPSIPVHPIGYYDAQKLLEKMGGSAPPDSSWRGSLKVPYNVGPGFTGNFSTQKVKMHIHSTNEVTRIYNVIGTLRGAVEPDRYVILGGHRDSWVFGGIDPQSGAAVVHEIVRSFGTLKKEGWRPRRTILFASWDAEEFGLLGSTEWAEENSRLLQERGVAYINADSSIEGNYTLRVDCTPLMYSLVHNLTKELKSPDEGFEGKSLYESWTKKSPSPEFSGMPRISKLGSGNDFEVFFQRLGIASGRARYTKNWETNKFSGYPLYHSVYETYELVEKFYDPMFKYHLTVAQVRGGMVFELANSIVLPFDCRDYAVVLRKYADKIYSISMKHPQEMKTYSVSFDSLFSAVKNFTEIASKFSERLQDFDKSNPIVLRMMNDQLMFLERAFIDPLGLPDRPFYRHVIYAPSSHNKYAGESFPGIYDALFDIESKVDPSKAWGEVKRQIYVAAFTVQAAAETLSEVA
Voltage-gated inwardly rectifying potassium channel KCNH2, sequence (Q12809 whole entry): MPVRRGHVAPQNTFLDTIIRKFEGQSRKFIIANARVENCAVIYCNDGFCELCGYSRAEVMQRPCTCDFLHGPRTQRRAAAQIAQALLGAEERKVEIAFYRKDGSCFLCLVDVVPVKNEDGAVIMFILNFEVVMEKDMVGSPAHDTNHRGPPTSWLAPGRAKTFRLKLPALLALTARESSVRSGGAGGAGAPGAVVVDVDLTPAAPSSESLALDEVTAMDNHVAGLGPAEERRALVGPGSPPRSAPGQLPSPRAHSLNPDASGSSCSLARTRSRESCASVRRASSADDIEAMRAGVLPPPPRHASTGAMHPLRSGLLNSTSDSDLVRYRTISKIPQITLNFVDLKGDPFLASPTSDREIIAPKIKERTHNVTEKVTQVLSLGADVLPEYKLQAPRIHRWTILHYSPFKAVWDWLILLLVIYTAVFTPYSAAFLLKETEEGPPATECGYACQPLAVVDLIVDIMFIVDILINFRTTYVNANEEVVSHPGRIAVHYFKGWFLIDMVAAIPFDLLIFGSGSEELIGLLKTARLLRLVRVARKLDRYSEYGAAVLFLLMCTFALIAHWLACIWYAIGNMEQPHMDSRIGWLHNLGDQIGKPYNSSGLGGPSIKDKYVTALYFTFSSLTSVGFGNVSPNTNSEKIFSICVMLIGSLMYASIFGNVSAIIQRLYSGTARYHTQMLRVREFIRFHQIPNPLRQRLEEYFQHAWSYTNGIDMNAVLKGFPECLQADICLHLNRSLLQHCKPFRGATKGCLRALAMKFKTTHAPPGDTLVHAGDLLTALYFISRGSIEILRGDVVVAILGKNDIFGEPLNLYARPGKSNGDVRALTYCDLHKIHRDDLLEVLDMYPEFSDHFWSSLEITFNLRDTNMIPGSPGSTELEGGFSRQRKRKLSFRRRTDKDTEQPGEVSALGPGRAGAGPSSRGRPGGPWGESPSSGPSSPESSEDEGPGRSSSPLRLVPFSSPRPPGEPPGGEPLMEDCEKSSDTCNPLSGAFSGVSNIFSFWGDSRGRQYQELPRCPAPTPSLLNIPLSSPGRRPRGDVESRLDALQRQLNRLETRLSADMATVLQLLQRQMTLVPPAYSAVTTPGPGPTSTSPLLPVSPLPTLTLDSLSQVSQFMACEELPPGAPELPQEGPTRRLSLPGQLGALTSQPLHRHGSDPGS

## O=C(O)c1ccccc1COc1ccc(CS)cc1C(=O)O
[1]
  IC50: 41 nM

## O=C(O)c1ccc(-c2cccc(CCS)c2C(=O)O)cc1
[1]
  IC50: 7 nM

## O=C(O)c1cccc(CS)c1
[1]
  IC50: 1300 nM

## O=C(O)c1cccc(-c2cccc(CCS)c2C(=O)O)c1
Salmonella typhimurium [2]
  Activity: Non-toxic
[3]
  inhibition: inactive
[4]
  inhibition: 12%
[5]
  AUC(0-inf): 90600 ng·h/mL
[6]
  inhibition: inactive
Liver microsomes [7]
  Stability: Stable
Salmonella typhimurium [8]
  Activity: Non-toxic
Salmonella typhimurium [9]
  Activity: Non-toxic
[10]
  AUC(0-inf): 33800 ng·h/mL
Liver [11]
  Stability: Stable
[12]
  inhibition: inactive
Salmonella typhimurium [13]
  Activity: Non-toxic
Salmonella typhimurium [14]
  Activity: Non-toxic
[15]
  inhibition: < 5%
Rattus norvegicus
  Activity: Active
[16]
  inhibition: inactive
[17]
  bioavailability: 37%
[18]
  CL/F: 5.3 mL/min/kg
[19]
  half-life: 3.2 h
Salmonella typhimurium [20]
  Activity: Non-toxic
[21]
  Stability: Stable
[22]
  inhibition (INH): Not Active
[23]
  Cmax: 7100 ng/mL
Liver microsomes [24]
  Stability: Stable
Salmonella typhimurium [25]
  Activity: Non-toxic
[26]
  inhibition: inactive
[27]
  inhibition: inactive
Salmonella typhimurium [28]
  Activity: Non-toxic
[29]
  half-life: 3.6 h
[30]
  Tmax: 1.1 h
[31]
  CL/F: 4.45 mL/min/kg
Liver [32]
  Stability: Stable

## O=C(O)c1ccc(COc2cccc(CCS)c2C(=O)O)cc1
[1]
  IC50: 200 nM

## O=C(O)CCC(CCCS)C(=O)O (centres undefined)
[10]
  AUC(0-inf): 1820 ng·h/mL

## O=C(O)c1cccc(-c2ccc(CS)cc2C(=O)O)c1
[1]
  IC50: 38 nM

## O=C(O)c1ccc(COc2ccc(CS)cc2C(=O)O)cc1
[1]
  IC50: 16 nM

## O=C(O)c1c(CCS)cccc1OCc1ccccc1
[1]
  IC50: 200 nM

## O=C(O)c1cc(CS)ccc1-c1ccccc1
[1]
  IC50: 5700 nM

## O=C(O)c1ccccc1-c1cccc(CCS)c1C(=O)O
[1]
  IC50: 230 nM

## O=C(O)c1ccccc1COc1cccc(CCS)c1C(=O)O
[1]
  IC50: 140 nM

## O=C(O)c1c(CCS)cccc1-c1ccccc1
[1]
  IC50: 1400 nM

## O=C(O)c1ccc(-c2ccc(CS)cc2C(=O)O)cc1
[1]
  IC50: 52 nM

## O=C(O)c1ccccc1CCS
[1]
  IC50: 930 nM

## O=C(O)c1ccccc1-c1ccc(CS)cc1C(=O)O
[1]
  IC50: 340 nM

## O=C(O)c1cccc(COc2cccc(CCS)c2C(=O)O)c1
[1]
  IC50: 69 nM

## O=C(O)c1cccc(COc2ccc(CS)cc2C(=O)O)c1
[1]
  IC50: 2 nM
